The text below walks through data of ChEMBL document CHEMBL1147533, “Highly diastereoselective inverse electron demand (IED) Diels-Alder reaction mediated by chiral salen-AlCl complex: the first, target-oriented synthesis of pyranoquinolines as potential antibacterial agents” (Bioorg Med Chem Lett, 2004).

Format in all cases: functional, organism-based
For experiment [1], the system named is Vibrio fluvialis. As to the kind of experiment: In vitro antibacterial activity against Vibrio fluvialis in test 1; - indicates No activity. The gist of the method:
(§1)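 Five microlitres of compound stock (about 0.2 mg) combined with bacterial suspension in Tris-buffered saline (0.8 OD at 580 nm). Mixture incubated 14 h at 14 °C, then plated on TCBS agar (thiosulphate–citrate–bile salt–sucrose) to read bactericidal activity.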

The test system of experiment [2] is Escherichia coli. Briefly: In vitro antibacterial activity against Escherichia coli in test 1; ++ indicates mild activity. A digest of the protocol: as §1
The subject of experiment [3] is Vibrio fluvialis. Briefly: In vitro antibacterial activity against Vibrio fluvialis in test 2; - indicates No activity. A digest of the protocol: as §1
Experiment [4] has as its system Escherichia coli. As to the kind of experiment: In vitro antibacterial activity against Escherichia coli in test 2; ++ indicates mild activity. The gist of the method:
as §1

In experiment [5] the test system is Vibrio anguillarum. Briefly: n vitro antibacterial activity of (25:50%) of compounds against Vibrio anguillarum at a concentration of 2 mg/mL; + indicates No activity. A digest of the protocol: as §1
Experiment [6] relates to Vibrio fluvialis. As to the kind of experiment: n vitro antibacterial activity of (25:50%) of compounds against Vibrio fluvialis at a concentration of 2 mg/mL; + indicates No activity. A digest of the protocol:
as §1

The subject of experiment [7] is Vibrio mimicus. As to the kind of experiment: In vitro antibacterial activity of (50:50%) of compounds against Vibrio mimicus at a concentration of 2 mg/mL; - indicates No activity. The gist of the method: as §1
The test system of experiment [8] is Vibrio mimicus. As to the kind of experiment: n vitro antibacterial activity of (25:50%) of compounds against Vibrio mimicus at a concentration of 2 mg/mL; + indicates No activity. A digest of the protocol:
as §1

Experiment [9] concerns Vibrio anguillarum. As to the kind of experiment: In vitro antibacterial activity of (50:50%) of compounds against Vibrio anguillarum at a concentration of 2 mg/mL; - indicates No activity. A digest of the protocol:
as §1

For experiment [10], the system named is Vibrio parahaemolyticus. As to the kind of experiment: In vitro antibacterial activity of (50:50%) of compounds against Vibrio parahaemolyticus at a concentration of 2 mg/mL; - indicates No activity. A digest of the protocol:
as §1

For experiment [11], the system named is Pseudomonas sp. Briefly: In vitro antibacterial activity of (50:50%) of compounds against Pseudomonas species at a concentration of 2 mg/mL; - indicates No activity. A digest of the protocol: as §1
Experiment [12] has as its system Vibrio alginolyticus. As to the kind of experiment: n vitro antibacterial activity of (25:50%) of compounds against Vibrio alginolyticus at a concentration of 2 mg/mL; + indicates No activity. A digest of the protocol:
as §1

Experiment [13] has as its system Vibrio fluvialis. As to the kind of experiment: In vitro antibacterial activity of (50:50%) of compounds against Vibrio fluvialis at a concentration of 2 mg/mL; - indicates No activity. A digest of the protocol: as §1
In experiment [14] the test system is Pseudomonas sp. Briefly: n vitro antibacterial activity of (25:50%) of compounds against Pseudomonas species at a concentration of 2 mg/mL; + indicates No activity. A digest of the protocol: as §1
Experiment [15] concerns Vibrio parahaemolyticus. As to the kind of experiment: n vitro antibacterial activity of (25:50%) of compounds against Vibrio parahaemolyticus at a concentration of 2 mg/mL; + indicates No activity. A digest of the protocol: as §1
For experiment [16], the system named is Vibrio vulnificus. Briefly: In vitro antibacterial activity of (50:50%) of compounds against Vibrio vulnificus at a concentration of 2 mg/mL; - indicates No activity. A digest of the protocol:
as §1

In experiment [17] the test system is Vibrio vulnificus. As to the kind of experiment: n vitro antibacterial activity of (25:50%) of compounds against Vibrio vulnificus at a concentration of 2 mg/mL; + indicates No activity. The gist of the method:
as §1

For experiment [18], the system named is Escherichia coli. As to the kind of experiment: n vitro antibacterial activity of (25:50%) of compounds against Escherichia coli at a concentration of 2 mg/mL; + indicates No activity. The gist of the method: as §1
The test system of experiment [19] is Escherichia coli. Briefly: In vitro antibacterial activity of (50:50%) of compounds against Escherichia coli at a concentration of 2 mg/mL; - indicates No activity. A digest of the protocol: as §1
For experiment [20], the system named is Vibrio alginolyticus. As to the kind of experiment: In vitro antibacterial activity of (50:50%) of compounds against Vibrio alginolyticus at a concentration of 2 mg/mL; - indicates No activity. The gist of the method:
as §1

Experiment [21] relates to Vibrio mimicus. As to the kind of experiment: In vitro antibacterial activity against Vibrio mimicus at a concentration of 2 mg/mL; - indicates No activity. The gist of the method: as §1
Experiment [22] concerns Vibrio anguillarum. As to the kind of experiment: In vitro antibacterial activity against Vibrio anguillarum at a concentration of 2 mg/mL; - indicates No activity. A digest of the protocol: as §1
The test system of experiment [23] is Vibrio alginolyticus. As to the kind of experiment: In vitro antibacterial activity against Vibrio alginolyticus at a concentration of 2 mg/mL; - indicates No activity. A digest of the protocol: as §1
Experiment [24] has as its system Pseudomonas sp. Briefly: In vitro antibacterial activity against Pseudomonas species at a concentration of 2 mg/mL; - indicates No activity. A digest of the protocol:
as §1

Experiment [25] deals with Vibrio fluvialis. Briefly: In vitro antibacterial activity against Vibrio fluvialis at a concentration of 2 mg/mL; - indicates No activity. The gist of the method: as §1
The subject of experiment [26] is Vibrio parahaemolyticus. Briefly: In vitro antibacterial activity against Vibrio parahaemolyticus at a concentration of 2 mg/mL; - indicates No activity. A digest of the protocol: as §1
In experiment [27] the test system is Vibrio vulnificus. As to the kind of experiment: In vitro antibacterial activity against Vibrio vulnificus at a concentration of 2 mg/mL; - indicates No activity. A digest of the protocol:
as §1

Experiment [28] deals with Escherichia coli. As to the kind of experiment: In vitro antibacterial activity against Escherichia coli at a concentration of 2 mg/mL; - indicates No activity. A digest of the protocol: as §1

Turning to `c1ccc([C@H]2Nc3ccccc3[C@@H]3OCCC[C@H]23)cc1`, the Activity result was “Not toxic” in the experiment on Vibrio fluvialis [1], “mild activity” in the experiment with Escherichia coli [2], “Not toxic” with Vibrio fluvialis [3] and “mild activity” with Escherichia coli [4].
As to `c1ccc([C@@H]2Nc3ccccc3[C@@H]3OCCC[C@H]23)cc1.c1ccc([C@H]2Nc3ccccc3[C@@H]3OCCC[C@H]23)cc1`, the Activity entry in the experiment on Vibrio anguillarum [5] is “No activity”; in the experiment with Vibrio fluvialis [6] it was “No activity”; in the experiment on Vibrio mimicus [7], “Not toxic”; in the experiment on Vibrio mimicus [8] it was “No activity”; with Vibrio anguillarum [9] it was “Not toxic”; with Vibrio parahaemolyticus [10], “Not toxic”. Further, the Activity entry is “Not toxic” with Pseudomonas sp. [11]; “No activity” in the experiment on Vibrio alginolyticus [12]; “Not toxic” with Vibrio fluvialis [13]; “No activity” in the experiment on Pseudomonas sp. [14]; “No activity” in the experiment with Vibrio parahaemolyticus [15]; “Not toxic” with Vibrio vulnificus [16]. The Activity result was “No activity” in the experiment with Vibrio vulnificus [17], “No activity” with Escherichia coli [18], “Not toxic” in the experiment on Escherichia coli [19] and “Not toxic” with Vibrio alginolyticus [20].
Consider `c1ccc([C@@H]2Nc3ccccc3[C@@H]3OCCC[C@H]23)cc1`, for which the Activity entry in the experiment with Vibrio mimicus [21], with Vibrio anguillarum [22], in the experiment with Vibrio alginolyticus [23], in the experiment on Pseudomonas sp. [24], in the experiment with Vibrio fluvialis [25] and in the experiment on Vibrio parahaemolyticus [26] was “Not toxic” throughout. Moreover, the Activity entry with Vibrio vulnificus [27] and in the experiment on Escherichia coli [28] was “Not toxic” each time.
